For series [1], the target named is T1, Nuclear factor NF-kappa-B complex (Homo sapiens) (UniProt Q00653+P19838+Q04206). The series can be described thus: Inhibition of LPS-induced NF-kappaB activation in human THP-1 monocytes expressing luciferase gene at 0.01 to 100 nM pretreated for 30 mins followed by LPS stimulation and measured after 24 hrs by bioluminescence analysis. In kind it is cell-based. The note with it: dose 0.01-100 nM, time 24.5 hr. Summed up: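 Secreted luciferase in supernatant read with QUANTI-Luc by bioluminescence, normalized to BCA protein (lum/abs ratio, two replicates), expressed as % of LPS response; mean ± SEM, n = 3.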
T1 sequence (P19838 whole entry, looked up): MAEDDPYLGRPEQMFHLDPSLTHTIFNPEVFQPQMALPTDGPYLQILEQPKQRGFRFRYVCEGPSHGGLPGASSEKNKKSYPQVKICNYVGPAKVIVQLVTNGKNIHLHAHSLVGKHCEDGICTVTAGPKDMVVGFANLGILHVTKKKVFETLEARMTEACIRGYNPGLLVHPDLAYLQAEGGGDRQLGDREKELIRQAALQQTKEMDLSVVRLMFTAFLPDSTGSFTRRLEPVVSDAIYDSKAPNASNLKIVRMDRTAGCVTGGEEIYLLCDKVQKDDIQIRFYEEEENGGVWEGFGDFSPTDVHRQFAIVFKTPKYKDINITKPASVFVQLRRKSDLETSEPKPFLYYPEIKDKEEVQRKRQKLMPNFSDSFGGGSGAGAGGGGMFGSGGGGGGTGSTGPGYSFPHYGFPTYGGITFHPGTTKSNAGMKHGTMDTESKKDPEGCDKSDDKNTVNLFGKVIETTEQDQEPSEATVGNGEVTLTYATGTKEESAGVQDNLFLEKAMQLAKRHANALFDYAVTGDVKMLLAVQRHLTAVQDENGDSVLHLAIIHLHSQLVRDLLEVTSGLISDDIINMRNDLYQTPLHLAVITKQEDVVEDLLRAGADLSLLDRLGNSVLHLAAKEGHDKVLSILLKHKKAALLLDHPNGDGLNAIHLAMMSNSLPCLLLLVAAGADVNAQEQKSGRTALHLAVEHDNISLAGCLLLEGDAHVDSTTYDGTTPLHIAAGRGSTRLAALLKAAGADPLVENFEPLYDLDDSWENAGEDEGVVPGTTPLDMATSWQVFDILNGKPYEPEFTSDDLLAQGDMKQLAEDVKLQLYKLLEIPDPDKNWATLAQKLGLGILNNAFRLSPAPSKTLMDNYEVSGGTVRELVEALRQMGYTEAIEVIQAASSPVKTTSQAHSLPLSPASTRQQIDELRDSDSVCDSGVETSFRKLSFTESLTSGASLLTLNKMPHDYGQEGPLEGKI
T1 sequence (Q00653 whole entry, looked up): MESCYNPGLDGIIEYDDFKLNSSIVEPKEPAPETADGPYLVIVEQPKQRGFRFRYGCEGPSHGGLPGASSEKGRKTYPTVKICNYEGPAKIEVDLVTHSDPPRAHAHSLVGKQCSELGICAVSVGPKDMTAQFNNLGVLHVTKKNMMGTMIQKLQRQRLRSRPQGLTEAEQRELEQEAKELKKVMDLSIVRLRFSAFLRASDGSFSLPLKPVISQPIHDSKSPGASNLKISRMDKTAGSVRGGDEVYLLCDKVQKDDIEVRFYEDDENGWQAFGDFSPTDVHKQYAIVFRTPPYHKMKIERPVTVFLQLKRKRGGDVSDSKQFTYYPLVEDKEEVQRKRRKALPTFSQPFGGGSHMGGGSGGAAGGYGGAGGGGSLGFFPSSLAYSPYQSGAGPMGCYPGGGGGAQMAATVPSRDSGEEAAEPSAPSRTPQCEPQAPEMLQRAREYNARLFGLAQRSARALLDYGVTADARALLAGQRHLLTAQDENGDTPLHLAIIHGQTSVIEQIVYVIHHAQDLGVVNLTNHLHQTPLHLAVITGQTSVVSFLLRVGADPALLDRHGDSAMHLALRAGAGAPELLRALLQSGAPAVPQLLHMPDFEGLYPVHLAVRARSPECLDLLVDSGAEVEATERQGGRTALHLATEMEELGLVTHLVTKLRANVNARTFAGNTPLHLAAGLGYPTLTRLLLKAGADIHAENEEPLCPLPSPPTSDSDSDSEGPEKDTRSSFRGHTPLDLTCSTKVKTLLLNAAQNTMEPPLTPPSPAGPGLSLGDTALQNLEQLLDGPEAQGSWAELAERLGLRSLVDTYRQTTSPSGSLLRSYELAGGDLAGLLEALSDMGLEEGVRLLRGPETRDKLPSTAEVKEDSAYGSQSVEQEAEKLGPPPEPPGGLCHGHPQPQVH
T1 sequence (Q04206 whole entry, looked up): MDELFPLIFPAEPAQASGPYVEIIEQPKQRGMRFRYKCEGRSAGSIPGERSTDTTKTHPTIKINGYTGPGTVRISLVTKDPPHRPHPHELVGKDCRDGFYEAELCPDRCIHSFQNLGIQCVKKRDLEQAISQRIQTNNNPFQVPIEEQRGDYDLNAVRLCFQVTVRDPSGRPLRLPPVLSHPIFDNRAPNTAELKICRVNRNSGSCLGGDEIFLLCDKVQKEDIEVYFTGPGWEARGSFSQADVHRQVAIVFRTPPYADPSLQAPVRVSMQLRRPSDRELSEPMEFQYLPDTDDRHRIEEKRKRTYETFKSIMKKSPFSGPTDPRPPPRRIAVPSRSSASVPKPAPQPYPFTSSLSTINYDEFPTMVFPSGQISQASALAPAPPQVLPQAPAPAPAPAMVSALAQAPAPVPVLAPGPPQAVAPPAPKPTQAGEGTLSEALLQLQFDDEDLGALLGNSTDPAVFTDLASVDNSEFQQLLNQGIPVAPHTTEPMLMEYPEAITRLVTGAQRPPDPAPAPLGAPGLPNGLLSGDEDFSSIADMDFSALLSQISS

For series [2], the system named is THP-1. The series can be described thus: Anti-inflammatory activity against human THP-1 monocytes assessed as reduction in LPS-induced IL-1beta release at 0.01 nM to 100 nM pretreated for 30 mins followed LPS stimulation and measured after 24 hrs by multiplex chemiluminescence detection method. In kind it is functional. As to conditions: time 24.5 hrs. An outline of the steps:
(§1)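 THP-1-Lucia NF-κB monocytes (1 × 10⁵/well, 0.1% FBS medium) pretreated 30 min with compound (ethanol stock, final 0.1% ethanol vehicle), then 50 ng/mL LPS for 24 h.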

In series [3] the test system is THP-1. The series can be described thus: Cytoprotection against LPS-stimulated human THP-1 monocytes toxicity assessed as reduction LDH release at 1 uM incubated for 24 hrs by LDH assay. In kind it is functional. An outline of the steps:
(§2)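 Supernatant LDH read at 490 nm minus 690 nm background; maximum release from 2% Triton X-100 lysis; expressed as % LDH release relative to LPS ± SEM, n = 3.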

Series [4] is filed under the species Mus musculus. Put plainly: Anti-inflammatory activity in zymosan-induced C57BL/6J mouse model of peritonitis assessed as change in macrophage cell count. In kind it is functional, organism-based.
The species entered for series [5] is Mus musculus. Put plainly: Anti-inflammatory activity in zymosan-induced C57BL/6J mouse model of peritonitis assessed as change in monocyte cell count. In kind it is functional, organism-based.
The subject of series [6] is Mus musculus. Put plainly: Anti-inflammatory activity in zymosan-induced C57BL/6J mouse model of peritonitis assessed as reduced neutrophil influx at 11 mg/kg, ip treated 1 hr prior to zymosan administration (reference value: 100 %). In kind it is functional. Further details: scale not given: the % may be the effect or the level left.
In series [7] the test system is THP-1. The series can be described thus: Cytotoxicity against human THP-1 monocytes assessed as LDH release at 1 uM incubated for 24 hrs in absence of LPS by LDH assay. The note with it: thp-1, 24 h. In kind it is toxicity, cell-based. Summed up: (§3)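 THP-1-Lucia monocytes (1 × 10⁵/well) exposed 24 h to compound without LPS (1 pM upward; 0.1% ethanol vehicle). Supernatant LDH absorbance at 490 nm with 690 nm background; 2% Triton X-100 lysis defined maximum release, untreated cells spontaneous release; expressed as % LDH release relative to LPS ± SEM, n = 3.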

The species entered for series [8] is Mus musculus. The series can be described thus: Anti-inflammatory activity in zymosan-induced C57BL/6J mouse model of peritonitis assessed as change in polymorphonuclear cell count. In kind it is functional, organism-based. Summed up:
(§4)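 Male C57BL/6J mice (9 weeks) given zymosan 1 mg/mouse ip (40 mg/kg); compound (2 or 6 μg/kg) or dexamethasone (1 mg/kg) ip 30 min before and 1 h after zymosan. Peritoneal lavage 24 h post-zymosan; cells counted with Turk's solution, stained Ly6G/F4/80/CD11b, PMN as Ly6G⁺ by flow cytometry; % of vehicle + zymosan maximal response; n = 5 mice/group, one-way ANOVA.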

The subject of series [9] is Mus musculus. The series can be described thus: Anti-inflammatory activity in zymosan-induced C57BL/6J mouse model of peritonitis assessed as maximal response at 1 mg/kg, ip treated 30 mins prior to zymosan administration and once again 1 hr after zymosan administration and measured 24 hrs post zymosan injection by flow cytometry analysis (reference value: 100 %). In kind it is functional. As to conditions: time 24.5 hrs. An outline of the steps:
as §4

Series [10] has as its system THP-1. The series can be described thus: Anti-inflammatory activity against human THP-1 monocytes assessed as reduction in LPS-induced IFNgamma release at 1 pM pretreated for 30 mins followed LPS stimulation and measured after 24 hrs by multiplex chemiluminescence detection method. As to conditions: time 24.5 hrs. In kind it is functional, cell-based. Summed up:
as §1

Series [11] addresses T1, Nuclear factor NF-kappa-B complex (Homo sapiens). The series can be described thus: Inhibition of TNFalpha-stimulated NF-kappaB activity (unknown origin) expressed in mouse primary smooth muscle cells at 1 nM pretreated for 30 mins followed by TNFalpha stimulation and incubated for 24 hrs by SEAP reporter gene assay. In kind it is cell-based. The note with it: THP-1, time 24.5 hrs. An outline of the steps:
(§5)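 Mouse primary vascular SMCs in DMEM with 25 mM glucose, serum-restricted (1% FBS) 24 h, transfected 24 h with pNF-κB-SEAP, pretreated 30 min, then TNF-α 1 ng/mL for 24 h; 0.1% ethanol vehicle. Secreted alkaline phosphatase measured in supernatant; fold change vs vehicle, mean ± SEM of 6–8 independent experiments.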

In series [12] the test system is THP-1. Put plainly: Cytotoxicity against human THP-1 monocytes assessed as LDH release at 1 pM incubated for 24 hrs in absence of LPS by LDH assay. In kind it is toxicity, cell-based. As to conditions: thp-1, 24 h. An outline of the steps:
as §3

Series [13] has as its system THP-1. The series can be described thus: Anti-inflammatory activity against human THP-1 monocytes assessed as reduction in LPS-induced IFNgamma release pretreated for 30 mins followed LPS stimulation and measured after 24 hrs by multiplex chemiluminescence detection method. In kind it is functional, cell-based. An outline of the steps: as §1
The subject of series [14] is THP-1. The series can be described thus: Anti-inflammatory activity against human THP-1 monocytes assessed as reduction in LPS-induced IFNgamma release at 0.01 nM to 100 nM pretreated for 30 mins followed LPS stimulation and measured after 24 hrs by multiplex chemiluminescence detection method. In kind it is functional. As to conditions: time 24.5 hrs. An outline of the steps: as §1

In series [15] the test system is THP-1. The series can be described thus: Cytotoxicity against human THP-1 monocytes assessed as LDH release at 0.001 to 1000 nM incubated for 24 hrs in absence of LPS by LDH assay. In kind it is toxicity, cell-based. The note with it: thp-1, 24 h, 1 µM, dose 0.001-1000 nM. Summed up: as §3
For series [16], the system named is THP-1. The series can be described thus: Anti-inflammatory activity against human THP-1 monocytes assessed as […] in LPS-induced IL-8 release at 1 nM by multiplex chemiluminescence detection method. In kind it is functional, cell-based. Summed up: as §1
The subject of series [17] is THP-1. Put plainly: Induction of phagocytosis in human THP-1-MF0 macrophages at 100 nM pretreated for 30 mins followed by fluorescently labeled Escherichia coli derived bio-particles addition and measured after 2 hrs. In kind it is functional, cell-based. The note with it: time 2.5 hrs. An outline of the steps: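 THP-1 monocytes differentiated with 16 nM PMA 48 h plus 24 h rest; 1 × 10⁵ macrophages/well in 0.1% serum adhered 1.5 h, treated 30 min (1 fM–1 μM), medium replaced with fluorescent E. coli bioparticles for 2 h at 37 °C in dark; trypan blue quench 1 min; bottom-read fluorescence Ex480/Em520; fold change vs vehicle, n = 3.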

For another series, the system named is HEK293. The series can be described thus: Agonist activity at ALX/FPR2 receptor (unknown origin) expressed in HEK-293 cells assessed as increase in calcium flux at 0.01 to 100 nM by Fluo-4 staining based assay. In kind it is cell-based. The note with it: Homo sapiens, filed as agonist, dose 0.01-100 nM. An outline of the steps: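 HEK-293 cells stably double-transfected with ALX/FPR2 and Gαq (Geneticin 500 and Hygromycin 100 μg/mL selection); wild-type HEK-293 as specificity control. Cultured 18 h, loaded with Fluo-4 (37 °C, 1 h), compounds injected in-reader (10 pM–100 nM). Baseline-to-peak calcium fluorescence difference expressed as % of LXA₄ peak; ATP 1 μM and W-peptide 2 nM positive controls; n = 3 independent experiments.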

Series [18] concerns the target T1, Nuclear factor NF-kappa-B complex (Homo sapiens). Put plainly: Inhibition of TNFalpha-stimulated NF-kappaB activity (unknown origin) expressed in mouse primary smooth muscle cells at 0.1 nM pretreated for 30 mins followed by TNFalpha stimulation and incubated for 24 hrs by SEAP reporter gene assay. In kind it is cell-based. The note with it: time 24.5 hrs. An outline of the steps: as §5

For series [19], the system named is Mus musculus. Put plainly: Anti-inflammatory activity in C57BL/6J mouse model of carrageenan-induced paw edema assessed as reduction in paw swelling at 2 ug/kg, ip administered 30 mins prior to carrageenan injection. The note with it: dose 2.0 µg/kg. In kind it is functional, organism-based. Summed up:
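Male C57BL/6 mice dosed 30 min before intraplantar 50 μL 1% carrageenan (saline in contralateral paw); test compound 2 μg/kg ip, naproxen 50 mg/kg po. Paw thickness difference tracked over time (to 72 h) with a lever gauge as edema index; mean ± SEM, n = 3 mice/group.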

Series [20] relates to Mus musculus. The series can be described thus: Anti-inflammatory activity in zymosan-induced C57BL/6J mouse model of peritonitis assessed as reduced neutrophil influx at 6 ug/kg, ip treated 30 mins prior to zymosan administration (reference value: 100 %). Details: scale not given: the % may be the effect or the level left. As to conditions: 0.5 h.
For series [21], the system named is THP-1. The series can be described thus: Cytoprotection against LPS-stimulated human THP-1 monocytes toxicity assessed as fold reduction in LDH release at 0.001 to 1000 nM incubated for 24 hrs by LDH assay. In kind it is functional. As to conditions: dose 0.001-1000 nM. An outline of the steps:
as §2

In series [22] the test system is Mus musculus. Put plainly: Anti-inflammatory activity in zymosan-induced C57BL/6J mouse model of peritonitis assessed as total number of polymorphonuclear cells at 6 ug/kg, ip treated 30 mins prior to zymosan administration and once again 1 hr after zymosan administration and measured 24 hrs post zymosan injection by flow cytometry analysis (reference value: 4.7 +/- 0.5 x10^6 /ml). In kind it is functional. The note with it: dose 6 µg/kg; time 24.5 hrs. Summed up:
as §4

In series [23] the test system is Mus musculus. Put plainly: Anti-inflammatory activity in zymosan-induced C57BL/6J mouse model of peritonitis assessed as maximal response at 6 ug/kg, ip treated 30 mins prior to zymosan administration and once again 1 hr after zymosan administration and measured 24 hrs post zymosan injection by flow cytometry analysis (reference value: 100 %). In kind it is functional. The note with it: dose 6 µg/kg; time 24.5 hrs. An outline of the steps:
as §4

Molecules are shown by their SMILES. The source made the active and inactive calls. The calls are words filed in the database; no cut-off is given here.

Consider `CCCCC[C@H](O)c1nc2ccccc2nc1/C=C/[C@@H](O)[C@@H](O)CCCC(=O)OC`, for which the Imax in series [1] amounted to 25%. In addition, the outcome in the series on THP-1 [2] was inactive.
As to `C[C@@H]1C[C@H]2[C@@H]3CCC4=CC(=O)C=C[C@]4(C)[C@@]3(F)[C@@H](O)C[C@]2(C)[C@@]1(O)C(=O)CO` [DEXAMETHASONE], the result with THP-1 [3], in the series listed under Mus musculus [4], in the series listed under Mus musculus [5] and in the series listed under Mus musculus [8] was inactive. Further, the Activity with Mus musculus [6] is reported as 33.5%; with THP-1 [7], “Non-Toxic”; in the series with Mus musculus [9], 51%.
For `CCCCC[C@@H](O)c1ccccc1/C=C/[C@@H](O)[C@@H](O)CCCC(=O)OC`, the outcome in the series with THP-1 [10] was inactive. In series [11], the inhibition result was “Active”. Moreover, the Activity result with THP-1 [12] is recorded as “Non-Toxic”.
In the case of `CCC[C@@H](O)c1nc2ccccc2nc1/C=C/[C@@H](O)[C@@H](O)CCCC(=O)OC`, the Imax was found to be 30% in series [1] and 85% in the series with THP-1 [14]. The IC50 in the series on THP-1 [13] was determined as 1 pM. For the same molecule, in the series with THP-1 [15], the Activity result is reported as “Non-Toxic”.
On to `CCCCC[C@H](O)c1nc2ccccc2nc1/C=C/[C@H]1OC(C)(C)O[C@H]1CCCC(=O)OC`, for which the Activity result with THP-1 [15] was “Toxic”.
Take `CCCCC[C@H](O)/C=C/C=C\C=C\C=C\[C@@H](O)[C@@H](O)CCCC(=O)O` [LIPOXIN A4]: the result in the series on THP-1 [16], in the series on THP-1 [17] and in the series with HEK293 was Active. In the series on THP-1 [2], the Imax was 93%. Moreover, the inhibition entry in series [18] was “Active”.
For the molecule `CCCCC[C@@H](O)c1nc2ccccc2nc1/C=C/[C@H]1OC(C)(C)O[C@H]1CCCC(=O)OC`, the result with Mus musculus [19] was inactive. In addition, the Activity entry in the series on THP-1 [15] is reported as “Toxic”.
Turning to `CCCCCCC[C@H](O)c1nc2ccccc2nc1/C=C/[C@@H](O)[C@@H](O)CCCC(=O)OC`, the Activity entry with THP-1 [15] is “Non-Toxic”.
Regarding `CCC[C@H](O)c1nc2ccccc2nc1/C=C/[C@@H](O)[C@@H](O)CCCC(=O)OC`, the Imax turned out to be 30% in [1] and 85% in the series with THP-1 [14]. In the series on THP-1 [13], the IC50 was 1 pM.
Take `CCCCC[C@@H](O)c1c(/C=C/[C@@H](O)[C@@H](O)CCCC(=O)OC)nc(C)n1C`: the Activity entry with THP-1 [12] was “Non-Toxic”.
`CCCCC[C@@H](O)c1nc2ccccc2nc1/C=C/[C@@H](O)[C@@H](O)CCCC(=O)OC`: the Activity in the series with Mus musculus [20] was 22.5%; in the series with Mus musculus [22], 3.2 10^6/ml; with Mus musculus [23], 68%; in the series with THP-1 [15], “Non-Toxic”. The outcome in the series filed under Mus musculus [4], in the series listed under Mus musculus [5] and in the series listed under Mus musculus [8] was inactive. The result in the series on THP-1 [16] and in the series with Mus musculus [19] was Active. For the same molecule, the “fold change (FC)” value with THP-1 [21] is reported as 1.3.

Values taken from ChEMBL document CHEMBL5038597 (J Med Chem, 2021).
